Values joined by “and” are separate entries in the source; they are usually repeats but may differ in a detail not shown here. Equal values may be shown once.
Tested on: Fibroblast
Experiment: Multiplex assay against human fibroblast
Type: toxicity, cell-based
Outline: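 Live cells carried four stains from seeding: Hoechst33342, BioTracker Green Microtubule Cytoskeleton Dye, MitoTracker Red and Annexin V Alexa Fluor 680. They were imaged on a CQ1 microscope at 37°C and 5% CO2 after compound addition. Using CellPathfinder machine-learning gating, cells were split into Hoechst high-intensity objects or normal cells, normal cells into healthy, pyknosed or fragmented nuclei, and pyknosed cells into mitotic or apoptotic; tubulin, mitochondrial-mass and membrane-permeability phenotypes are per cents of healthy-nucleus cells.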

[1] = 12 h, 1 µM, compound concentration 1 uM
[2] = 12 h, 10 µM, compound concentration 10 uM
[3] = 24 h, 1 µM, compound concentration 1 uM
[4] = 24 h, 10 µM, compound concentration 10 uM
[5] = 48 h, 1 µM, compound concentration 1 uM
[6] = 48 h, 10 µM, compound concentration 10 uM

COCCCN1CCC(NC(=O)c2cc(Cl)c(N)c3c2OCC3)CC1 [PRUCALOPRIDE]
Population Apoptotic (%) [1]: 33% and 48% | Population Fragmented Nuclei (%) [1]: 20% and 31% | Population Healthy Nuclei (%) [1]: 62% and 48% | Population Hoechst High Intensity Objects (%) [1]: 3% and 4% | Population Membrane Permeable-Phenotype (%) [1]: 0% and 5% | Population Mitochondria Different-Phenotype (%) [1]: 3% and 8% | Population Mitotic Cells (%) [1]: 66% and 52% | Population Normal (%) [1]: 96% and 95% | Population Pyknosed Nuclei (%) [1]: 16% and 20% | Population Tubulin-Different-Phenotype (%) [1]: 30% and 51% | Total Cell Count [1]: 132 and 130 | Population Apoptotic (%) [2]: 30% and 35% | Population Fragmented Nuclei (%) [2]: 12% and 28% | Population Healthy Nuclei (%) [2]: 66% and 46% | Population Hoechst High Intensity Objects (%) [2]: 0% and 11% | Population Membrane Permeable-Phenotype (%) [2]: 1% and 7% | Population Mitochondria Different-Phenotype (%) [2]: 7% and 3% | Population Mitotic Cells (%) [2]: 70% and 64% | Population Normal (%) [2]: 99% and 88% | Population Pyknosed Nuclei (%) [2]: 20% and 25% | Population Tubulin-Different-Phenotype (%) [2]: 31% and 55% | Total Cell Count [2]: 144 and 153 | Population Apoptotic (%) [3]: 48% and 72% | Population Fragmented Nuclei (%) [3]: 20% and 36% | Population Healthy Nuclei (%) [3]: 57% and 49% | Population Hoechst High Intensity Objects (%) [3]: 2% and 7% | Population Membrane Permeable-Phenotype (%) [3]: 0% and 7% | Population Mitochondria Different-Phenotype (%) [3]: 3% and 4% | Population Mitotic Cells (%) [3]: 51% and 27% | Population Normal (%) [3]: 97% and 92% | Population Pyknosed Nuclei (%) [3]: 21% and 14% | Population Tubulin-Different-Phenotype (%) [3]: 25% and 50% | Total Cell Count [3]: 136 and 138 | Population Apoptotic (%) [4]: 63% and 30% | Population Fragmented Nuclei (%) [4]: 10% and 24% | Population Healthy Nuclei (%) [4]: 74% and 57% | Population Hoechst High Intensity Objects (%) [4]: 6% and 5% | Population Membrane Permeable-Phenotype (%) [4]: 1% and 11% | Population Mitochondria Different-Phenotype (%) [4]: 6% and 3% | Population Mitotic Cells (%) [4]: 36% and 69% | Population Normal (%) [4]: 93% and 94% | Population Pyknosed Nuclei (%) [4]: 15% and 18% | Population Tubulin-Different-Phenotype (%) [4]: 30% and 56% | Total Cell Count [4]: 128 and 148 | Population Apoptotic (%) [5]: 50% | Population Fragmented Nuclei (%) [5]: 25% and 36% | Population Healthy Nuclei (%) [5]: 60% and 49% | Population Hoechst High Intensity Objects (%) [5]: 4% and 2% | Population Membrane Permeable-Phenotype (%) [5]: 2% and 3% | Population Mitochondria Different-Phenotype (%) [5]: 3% and 6% | Population Mitotic Cells (%) [5]: 50% | Population Normal (%) [5]: 95% and 97% | Population Pyknosed Nuclei (%) [5]: 14% and 13% | Population Tubulin-Different-Phenotype (%) [5]: 38% and 53% | Total Cell Count [5]: 146 and 132 | Population Apoptotic (%) [6]: 64% and 62% | Population Fragmented Nuclei (%) [6]: 22% and 34% | Population Healthy Nuclei (%) [6]: 66% and 48% | Population Hoechst High Intensity Objects (%) [6]: 2% and 6% | Population Membrane Permeable-Phenotype (%) [6]: 1% and 7% | Population Mitochondria Different-Phenotype (%) [6]: 6% and 7% | Population Mitotic Cells (%) [6]: 35% and 37% | Population Normal (%) [6]: 97% and 93% | Population Pyknosed Nuclei (%) [6]: 10% and 17% | Population Tubulin-Different-Phenotype (%) [6]: 38% and 57% | Total Cell Count [6]: 136 and 146

CCC(=O)N1CCN(c2ccc(-n3c(=O)ccc4cnc5ccc(-c6cnc7ccccc7c6)cc5c43)cc2C(F)(F)F)CC1 [TORIN1]
Population Healthy Nuclei (%) [2]: 60% and 44% | Population Membrane Permeable-Phenotype (%) [2]: 1% | Population Mitochondria Different-Phenotype (%) [2]: 5% and 0% | Population Mitotic Cells (%) [2]: 72% and 65% | Population Normal (%) [2]: 94% and 90% | Population Tubulin-Different-Phenotype (%) [2]: 62% and 64% | Total Cell Count [2]: 155 and 131 | Population Healthy Nuclei (%) [4]: 57% | Population Membrane Permeable-Phenotype (%) [4]: 0% | Population Mitochondria Different-Phenotype (%) [4]: 10% and 5% | Population Mitotic Cells (%) [4]: 66% and 56% | Population Normal (%) [4]: 96% and 93% | Population Tubulin-Different-Phenotype (%) [4]: 62% and 59% | Total Cell Count [4]: 137 and 128 | Population Apoptotic (%) [6]: 80% | Population Healthy Nuclei (%) [6]: 72% and 62% | Population Membrane Permeable-Phenotype (%) [6]: 0% and 8% | Population Mitotic Cells (%) [6]: 20% and 46% | Population Normal (%) [6]: 96% and 95% | Population Pyknosed Nuclei (%) [6]: 10% | Population Tubulin-Different-Phenotype (%) [6]: 67% and 61% | Total Cell Count [6]: 127 and 136
